From PubChem
Compounds with a hit are over-represented: about 3.8% of the library has one in this group of screens.
KCNK9 block: KCNK9 potassium channel inhibitors, primary screen, HEK293 cells, thallium flux; Potassium channel subfamily K member 9 (Homo sapiens), Q9NPC2; FluxOR thallium flux fluorescence; hits give low values; B-score at 10 µM; 310,000 compounds, 1.2% hits;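 active means ratio B-score over 3 SD below the library mean, with starting fluorescence within 5 SD of its mean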;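 further: negative B-score means less thallium flux so channel inhibition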
KCNQ1 act: potentiators or activators of KCNQ1 channel, primary screen, cell-based, thallium flux, high-throughput; 310,000 compounds, 0.35% hits; CHO-K1 KCNQ1, thallium flux FluxOR fluorescence; hits give high values; Potassium voltage-gated channel subfamily KQT member 1 (Homo sapiens), P51787; B-score at 10 µM;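 active means fluorescence ratio B-score, a plate-corrected score, at least three library SD, with initial intensity B-score within 5 SD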
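Assay system: stable KCNQ1 CHO-K1 line; medium: assay buffer, equal DMSO in all wells; timing: 90 min dye loading and 20 min compound exposure, both at room temperature; technique: kinetic FluxOR thallium fluorescence, 10-s 1-Hz baseline, 110-s post-stimulus read; read-out basis: B score of baseline-normalized fluorescence ratio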
KCNQ1 inh: inhibitors of human KCNQ1 channel, primary screen, cell-based, thallium flux, high-throughput. B-score at 10 µM. 310,000 compounds, 1.3% hits. CHO-K1 KCNQ1, FluxOR thallium flux fluorescence; hits give high values. Potassium voltage-gated channel subfamily KQT member 1 (Homo sapiens), P51787. AID 2642, 2010;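 active means compounds whose thallium flux B-score, printed positive for inhibition, exceeds three library SD while starting fluorescence stays within three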;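 further: channel opened by potassium depolarization with thallium stimulus after 20 min compound exposure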
Kir21 inh: inhibitors of mouse Kir2.1 inward-rectifier potassium channel; HEK293-Kir2.1, FluxOR thallium flux fluorescence; hits give low values; B-score at 10 µM; 310,000 compounds, 0.85% hits; Inward rectifier potassium channel 2 (Mus musculus), P35561; AID 1672, 2009;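 active means fluorescence ratio B-score at or below minus 3 SD of library scores, with starting-brightness B-score within 2 SD, cut at about -4.2 in these data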;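 further: channel flux triggered by added potassium and thallium sulfate stimulus; B-score of peak minus minimum fluorescence over baseline after thallium stimulus; more negative B-score means stronger Kir2.1 block with less thallium influx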
Target sequence (P35561 whole entry, looked up): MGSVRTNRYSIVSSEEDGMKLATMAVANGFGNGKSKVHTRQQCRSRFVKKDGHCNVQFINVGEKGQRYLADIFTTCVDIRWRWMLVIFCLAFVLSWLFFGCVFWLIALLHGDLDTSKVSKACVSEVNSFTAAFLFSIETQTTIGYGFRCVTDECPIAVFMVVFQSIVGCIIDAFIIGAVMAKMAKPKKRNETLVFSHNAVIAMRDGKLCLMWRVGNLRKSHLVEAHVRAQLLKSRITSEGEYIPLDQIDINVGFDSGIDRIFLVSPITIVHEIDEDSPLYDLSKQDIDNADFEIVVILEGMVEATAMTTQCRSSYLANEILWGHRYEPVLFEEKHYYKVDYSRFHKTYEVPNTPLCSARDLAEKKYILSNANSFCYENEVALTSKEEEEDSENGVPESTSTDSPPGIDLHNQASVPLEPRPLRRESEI
KCNK3 inh: human KCNK3 channel inhibitors, primary screen, CHO cells, FluxOR thallium flux, B-score; B-score at 10 µM; 340,000 compounds, 0.84% hits; FluxOR fluorescence; hits give low values; Potassium channel subfamily K member 3 (Homo sapiens), O14649;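 active means B-score under library mean minus 4 SD, starting fluorescence ratio at most library mean plus 5 SD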;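 further: more negative B-score means stronger inhibition of thallium flux through KCNK3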
hERG protect: hERG rescue from dofetilide block, primary screen, cell-based, CHO-hERG, FluxOR thallium flux, dofetilide IC70. Voltage-gated inwardly rectifying potassium channel KCNH2 (Homo sapiens), Q12809. dofetilide IC70 present. activation (rescue from dofetilide block), less the hit threshold, % at 10 µM. 310,000 compounds, 0.51% hits;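 active means activation above the mean of controls blocked by dofetilide plus 5 SD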;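 further: thallium influx through hERG after potassium depolarization seen as dye fluorescence rise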
Numbers without * were called inactive.

For Cc1cc(/C=C2\C(=N)N3N=C(C(C)C)SC3=NC2=O)c(C)n1Cc1ccccc1 the results were KCNK9 block inactive, KCNQ1 act 20*, KCNQ1 inh inactive, Kir21 inh -0.19, KCNK3 inh inactive and hERG protect -5.
`CC(C)(C)OC(=O)NCCc1nnc(SCc2ccccc2)o1` gave KCNK9 block inactive, KCNQ1 act inactive, KCNQ1 inh inactive, Kir21 inh -6.1*, KCNK3 inh inactive and hERG protect -8.
`C(#Cc1ccccc1)CN1CCCCC1` gave KCNK9 block inactive, KCNQ1 act inactive, KCNQ1 inh inactive, Kir21 inh 0.46, KCNK3 inh inactive and hERG protect -6.
`O=C(Nc1nccs1)c1ccc(COc2ccc(F)cc2)o1` gave KCNK9 block inactive, KCNQ1 act inactive, KCNQ1 inh inactive, Kir21 inh 0, KCNK3 inh inactive and hERG protect -1.
`COC(=O)C1CN(S(=O)(=O)c2ccccc2)CCN1S(=O)(=O)c1ccccc1` (stereo not drawn) gave KCNK9 block -7.3*, KCNQ1 act inactive, KCNQ1 inh inactive, Kir21 inh -1.4, KCNK3 inh inactive and hERG protect -12.
`CCCn1cc(SCC(=O)NCc2ccco2)c2ccccc21` gave KCNK9 block inactive, KCNQ1 act inactive, KCNQ1 inh inactive, Kir21 inh -5.2*, KCNK3 inh inactive and hERG protect -7.
NCC(c1ccccc1)(c1ccccc1)c1ccccc1 was read as KCNK9 block inactive, KCNQ1 act inactive, KCNQ1 inh inactive, Kir21 inh -4.8*, KCNK3 inh inactive and hERG protect -11.
`CCOc1ccc(N2C(=O)CSC2c2ccncc2)cc1` (stereo not drawn) gave KCNK9 block inactive, KCNQ1 act inactive, KCNQ1 inh inactive, Kir21 inh 1.5, KCNK3 inh inactive and hERG protect -2.
Screening C/C(=N\NC(=S)Nc1cccc(C)c1)c1ccco1 returned KCNK9 block inactive, KCNQ1 act 13*, KCNQ1 inh inactive, Kir21 inh 0.88, KCNK3 inh inactive and hERG protect 5.8*.
`Cc1ccsc1/C=N/NC(=O)C(N)=O` gave KCNK9 block inactive, KCNQ1 act inactive, KCNQ1 inh inactive, Kir21 inh -1.1, KCNK3 inh inactive and hERG protect 4.7*.
Screening CCCN(CCC)C(=S)NC(=O)c1ccc(Cl)cc1Cl returned KCNK9 block inactive, KCNQ1 act 55*, KCNQ1 inh inactive, Kir21 inh 1.3, KCNK3 inh inactive and hERG protect 25*.
Screening COC(=O)c1ccc(NC(=O)c2ccc(NS(=O)(=O)c3cccc4cccnc34)cc2)cc1 returned KCNK9 block inactive, KCNQ1 act inactive, KCNQ1 inh inactive, Kir21 inh -0.6, KCNK3 inh inactive and hERG protect 0.
For CCOc1ccc(N=C2NC(=O)S/C2=C\c2ccc(Cl)cc2)cc1 the results were KCNK9 block inactive, KCNQ1 act inactive, KCNQ1 inh inactive, Kir21 inh -0.18, KCNK3 inh inactive and hERG protect 11*.
Screening CCOC(=O)C1CCN(c2ncnc3c2oc2ccccc23)CC1 returned KCNK9 block inactive, KCNQ1 act inactive, KCNQ1 inh inactive, Kir21 inh -2, KCNK3 inh -9.9* and hERG protect -19.
Screening COC(=O)C(CC(=O)c1ccccc1)CC(=O)c1ccccc1 returned KCNK9 block inactive, KCNQ1 act inactive, KCNQ1 inh inactive, Kir21 inh -0.12, KCNK3 inh inactive and hERG protect -4.
For CCc1cc(Cn2nc(-c3ccccc3)cc2C(=O)NCc2cccc(C(F)(F)F)c2)on1 the results were KCNK9 block inactive, KCNQ1 act inactive, KCNQ1 inh inactive, Kir21 inh 0.04, KCNK3 inh inactive and hERG protect -5.
Screening CCc1ccc(-c2csc3ncn(Cc4ccc(C(=O)O)cc4)c(=O)c23)cc1 returned KCNK9 block inactive, KCNQ1 act inactive, KCNQ1 inh inactive, Kir21 inh -0.42, KCNK3 inh inactive and hERG protect -3.
`Cc1ccc(C(C)NC(=O)c2cccs2)cc1C` (stereo not drawn) gave KCNK9 block inactive, KCNQ1 act inactive, KCNQ1 inh inactive, Kir21 inh -0.29, KCNK3 inh inactive and hERG protect 5.2*.
CC(=O)Nc1ccc(S(=O)(=O)N(C)CC(=O)Nc2ccccc2N2CCCC2)cc1 was read as KCNK9 block inactive, KCNQ1 act inactive, KCNQ1 inh inactive, Kir21 inh -0.45, KCNK3 inh inactive and hERG protect -10.
Screening CCCCOc1ccc(-c2c(C#N)c(N)[nH]c(=S)c2C#N)cc1 returned KCNK9 block inactive, KCNQ1 act inactive, KCNQ1 inh inactive, Kir21 inh 1.2, KCNK3 inh inactive and hERG protect 8.4*.
O=[N+]([O-])c1ccc(NCCNS(=O)(=O)c2ccccc2)c(C(F)(F)F)c1 was read as KCNK9 block inactive, KCNQ1 act inactive, KCNQ1 inh inactive, Kir21 inh -5.8*, KCNK3 inh inactive and hERG protect -6.
`CN1CCN(CC(=O)N2c3ccccc3C(C)(c3ccc(Cl)cc3)CC2(C)C)CC1` (stereo not drawn) gave KCNK9 block inactive, KCNQ1 act inactive, KCNQ1 inh inactive, Kir21 inh -4.8, KCNK3 inh inactive and hERG protect -10.
COC(=O)c1c(C)c2c(C)cc3ccccn3c-2c1C(=O)OC was read as KCNK9 block inactive, KCNQ1 act inactive, KCNQ1 inh inactive, Kir21 inh -0.24, KCNK3 inh inactive and hERG protect -6.
For CN1/C(=C/C(=O)c2nc(S(C)(=O)=O)ncc2Cl)C(C)(C)c2ccccc21 the results were KCNK9 block inactive, KCNQ1 act inactive, KCNQ1 inh 6*, Kir21 inh -2, KCNK3 inh inactive and hERG protect -17.
Screening Cc1ccc(OCCCCN2CCCCC2)c(C)c1 returned KCNK9 block inactive, KCNQ1 act inactive, KCNQ1 inh inactive, Kir21 inh 0.68, KCNK3 inh inactive and hERG protect -3.
`CCOC(=O)N1CCC(NC(=O)c2sc(-n3cccc3)nc2C)CC1` gave KCNK9 block inactive, KCNQ1 act inactive, KCNQ1 inh inactive, Kir21 inh 0.75, KCNK3 inh inactive and hERG protect -5.
CCN1CCN(C(=O)c2cc3c(s2)-c2c(C)cccc2OC3)CC1 was read as KCNK9 block inactive, KCNQ1 act inactive, KCNQ1 inh inactive, Kir21 inh 0, KCNK3 inh inactive and hERG protect -11.
